According to ChEMBL document CHEMBL4270630:

What was measured:
Influenza A virus [1] = test: Antiviral activity against Influenza A virus A/PR/8/34(H1N1) infected in MDCK cells assessed as reduction in virus-induced cytopathic effect after 3 days by microscopic method; assay type: functional, organism-based, A/Puerto Rico/8/1934(H1N1)
Procedure, shortened: (§1)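 Semi-confluent MDCK cells were infected at an MOI of 0.0004 PFU/cell in Ultra-MDCK infection medium with 2 μg/mL TPCK-trypsin, together with compounds. After 3 days at 35 °C, CPE was scored by microscopy and confirmed by MTS formazan viability. EC50 is the concentration giving 50% inhibition of virus-induced CPE. Values are means of two to five independent tests.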

Influenza A virus [2] = test: Antiviral activity against Influenza A virus A/PR/8/34(H1N1) infected in MDCK cells after 3 days by MTS assay; assay type: functional, organism-based, A/Puerto Rico/8/1934(H1N1); procedure, shortened: as §1
[3] = Cytotoxicity against MDCK cells assessed as alteration in cell morphology after 3 days by microscopic method; assay type: cell-based, Canis lupus familiaris; conditions: dog
Procedure, shortened: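 Mock-infected MDCK cells were treated with compounds in parallel with the antiviral assay, 3 days at 35 °C. MCC is the concentration causing minimal change in cell morphology by microscopy. CC50 is the 50% cytotoxic concentration by MTS formazan viability assay.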

Influenza A virus [4] = test: Antiviral activity against Influenza A virus A/Virginia/ATCC3/2009(H1N1pdm) infected in MDCK cells assessed as reduction in virus-induced cytopathic effect after 3 days by microscopic method; assay type: functional, organism-based, Influenza A virus (A/Virginia/03/2009(H1N1)); conditions: 72 h; procedure, shortened: as §1
Influenza B virus [5] = test: Antiviral activity against Influenza B virus B/HK/05/72 infected in MDCK cells after 3 days by MTS assay; assay type: functional, organism-based; conditions: B/Hong Kong/05/1972, MDCK, 72 h; procedure, shortened: as §1
Influenza A virus [6] = test: Antiviral activity against Influenza A virus A/Virginia/ATCC3/2009(H1N1pdm) infected in MDCK cells after 3 days by MTS assay; assay type: functional, organism-based, Influenza A virus (A/Virginia/03/2009(H1N1)); conditions: 72 h; procedure, shortened: as §1
Influenza B virus [7] = test: Antiviral activity against Influenza B virus B/HK/05/72 infected in MDCK cells assessed as reduction in virus-induced cytopathic effect after 3 days by microscopic method; assay type: functional, organism-based; conditions: B/Hong Kong/05/1972, MDCK, 72 h; procedure, shortened: as §1
MDCK = test: Cytotoxicity against MDCK cells assessed as reduction in cell viability after 3 days by MTS assay; assay type: cell-based, Canis lupus familiaris; conditions: dog, mdck, 72 h
H3N2 subtype [8] = test: Antiviral activity against Influenza A virus A/HK/7/87(H3N2) infected in MDCK cells assessed as reduction in virus-induced cytopathic effect after 3 days by microscopic method; assay type: functional, organism-based; conditions: A/Hong Kong/7/1987(H3N2), 72 h; procedure, shortened: as §1
H3N2 subtype [9] = test: Antiviral activity against Influenza A virus A/HK/7/87(H3N2) infected in MDCK cells after 3 days by MTS assay; assay type: functional, organism-based; conditions: A/Hong Kong/7/1987(H3N2), 72 h; procedure, shortened: as §1
Influenza B virus [10] = test: Antiviral activity against Influenza B virus B/Ned/537/05 infected in MDCK cells after 3 days by MTS assay; assay type: functional, organism-based; conditions: B/Ned/537/05, MDCK, 72 h
Procedure, shortened: (§2)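 Semi-confluent MDCK cells were infected at an MOI of 0.0004 PFU/cell in Ultra-MDCK infection medium with 2 μg/mL TPCK-trypsin, together with compounds. After 3 days at 35 °C, CPE was scored by microscopy and confirmed by MTS formazan viability. Values are means of two to five independent tests.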

Influenza B virus [11] = test: Antiviral activity against Influenza B virus B/Ned/537/05 infected in MDCK cells assessed as reduction in virus-induced cytopathic effect after 3 days by microscopic method; assay type: functional, organism-based; conditions: B/Ned/537/05, MDCK, 72 h; procedure, shortened: as §2
[12] = Influenza A virus, A/Puerto Rico/8/1934(H1N1), MDCK, 72 h

| SMILES | EC50 (Influenza A virus [1]; [12]) [µM] | EC50 (Influenza A virus [2]; [12]) [µM] | MCC at 72 h [3] [µM] | EC50 (Influenza A virus [4]) [nM] | EC50 (Influenza B virus [5]) [µM] | EC50 (Influenza A virus [6]) [µM] | EC50 (Influenza B virus [7]) [µM] | CC50 (MDCK) [µM] | EC50 (H3N2 subtype [8]) [µM] | EC50 (H3N2 subtype [9]) [µM] | EC50 (Influenza B virus [10]) [µM] | EC50 (Influenza B virus [11]) [µM] | EC50 (Influenza A virus [1]; mdck) [µM] | EC50 (Influenza A virus [2]; mdck) [µM] |
| --- | --- | --- | --- | --- | --- | --- | --- | --- | --- | --- | --- | --- | --- | --- |
| CCCCCCCCSC1=C(SCCCCCCCC)C(=O)N(CCOCCOCCOCCOCc2cn(C3C(=O)N[C@@H]4Cc5ccc(c(Cl)c5)Oc5cc6cc(c5O)Oc5ccc(cc5Cl)[C@@H](O[C@@H]5O[C@H](CO)[C@@H](O)[C@H](O)[C@H]5NC(C)=O)[C@H]5NC(=O)[C@H](NC(O)[C@@H]6NC(=O)[C@@H](NC4=O)c4cc(O)cc(c4)Oc4cc3ccc4O)c3ccc(O)c(c3)-c3c(O)cc(O)cc3[C@H](C(=O)O)NC5=O)nn2)C1=O (stereo not given in full) | 1.3 | 2 | ≥ 4 | ≤ 1400 | > 20 | ≤ 0.8 | > 20 | 19 | 0.92 | ≤ 0.8 |  |  |  |  |
| NC12CC3CC(CC(C3)C1)C2 [AMANTADINE] | > 500 | > 500 | > 500 |  |  |  |  | > 500 | 11 | 1.9 | > 500 | > 500 |  |  |
| CCCCCCCCCCCCSC1=C(SCCCCCCCCCCCC)C(=O)N(CCOCCOCCOCCOCc2cn(C3C(=O)N[C@@H]4Cc5ccc(c(Cl)c5)Oc5cc6cc(c5O)Oc5ccc(cc5Cl)[C@@H](O[C@@H]5O[C@H](CO)[C@@H](O)[C@H](O)[C@H]5NC(C)=O)[C@H]5NC(=O)[C@H](NC(O)[C@@H]6NC(=O)[C@@H](NC4=O)c4cc(O)cc(c4)Oc4cc3ccc4O)c3ccc(O)c(c3)-c3c(O)cc(O)cc3[C@H](C(=O)O)NC5=O)nn2)C1=O (stereo not given in full) | > 100 | 13 | 20 | > 100000 |  | 2.8 |  | 79 | > 100 | 2.4 | > 100 | > 100 |  |  |
| CC(=O)N[C@H]1[C@H](O[C@@H]2c3ccc(c(Cl)c3)Oc3cc4cc(c3O)Oc3ccc(cc3Cl)C[C@H]3NC(=O)C(n5cc(CN6C(=O)C(SC[C@H]7O[C@@H]8OC(C)(C)O[C@@H]8[C@H]8OC(C)(C)O[C@H]87)=C(SC[C@H]7O[C@@H]8OC(C)(C)O[C@@H]8[C@H]8OC(C)(C)O[C@H]87)C6=O)nn5)c5ccc(O)c(c5)Oc5cc(O)cc(c5)[C@H](NC3=O)C(=O)N[C@H]4C(O)N[C@H]3C(=O)N[C@H]2C(=O)N[C@@H](C(=O)O)c2cc(O)cc(O)c2-c2cc3ccc2O)O[C@H](CO)[C@@H](O)[C@@H]1O (stereo not given in full) | > 100 | > 100 | 20 | > 100000 | > 100 | > 100 | > 100 | 18 | > 100 | > 100 |  |  |  |  |
| CCCCCCCCCCCCSC1=C(SCCC)C(=O)N([C@H]2C(=O)N[C@@H]3Cc4ccc(c(Cl)c4)Oc4cc5cc(c4O)Oc4ccc(cc4Cl)[C@@H](O[C@@H]4O[C@H](CO)[C@@H](O)[C@H](O)[C@H]4NC(C)=O)[C@H]4NC(=O)[C@H](NC(O)[C@@H]5NC(=O)[C@@H](NC3=O)c3cc(O)cc(c3)Oc3cc2ccc3O)c2ccc(O)c(c2)-c2c(O)cc(O)cc2[C@H](C(=O)O)NC4=O)C1=O (stereo not given in full) | > 100 | 10 | ≥ 20 | 5100 |  | 8.2 |  | 29 | 7.3 | 6.8 | 7.3 | 8.9 |  |  |
| CC(N)C12CC3CC(CC(C3)C1)C2 (stereo not given) [RIMANTADINE] | > 500 | > 500 | > 500 |  |  |  |  | > 500 | 0.2 |  | > 500 | > 500 |  |  |
| CCCCCCCCSC1=C(SCCCCCCCC)C(=O)N([C@H]2C(=O)N[C@@H]3Cc4ccc(c(Cl)c4)Oc4cc5cc(c4O)Oc4ccc(cc4Cl)[C@@H](O[C@@H]4O[C@H](CO)[C@@H](O)[C@H](O)[C@H]4NC(C)=O)[C@H]4NC(=O)[C@H](NC(O)[C@@H]5NC(=O)[C@@H](NC3=O)c3cc(O)cc(c3)Oc3cc2ccc3O)c2ccc(O)c(c2)-c2c(O)cc(O)cc2[C@H](C(=O)O)NC4=O)C1=O (stereo not given in full) | > 100 | > 100 | 20 | 2100 | > 100 | 1.9 | > 100 | 11 | > 100 | > 100 |  |  |  |  |
| CCCSC1=C(SCCC)C(=O)N([C@H]2C(=O)N[C@@H]3Cc4ccc(c(Cl)c4)Oc4cc5cc(c4O)Oc4ccc(cc4Cl)[C@@H](O[C@@H]4O[C@H](CO)[C@@H](O)[C@H](O)[C@H]4NC(C)=O)[C@H]4NC(=O)[C@H](NC(O)[C@@H]5NC(=O)[C@@H](NC3=O)c3cc(O)cc(c3)Oc3cc2ccc3O)c2ccc(O)c(c2)-c2c(O)cc(O)cc2[C@H](C(=O)O)NC4=O)C1=O (stereo not given in full) | > 100 | > 100 | 20 | 1800 |  | 2 |  | 18 | > 100 | > 100 | 7.2 | > 100 |  |  |
| CC(=O)N[C@H]1[C@H]([C@H](O)[C@H](O)CO)OC(C(=O)O)=C[C@@H]1N=C(N)N [ZANAMIVIR] | 0.041 | 0.19 | > 100 | 1900 |  | 30 |  | > 100 | 20 | 3.2 | 0.0062 | 0.0079 |  |  |
| CCCCCCCCCCCCSC1=C(SCCCCCCCCCCCC)C(=O)N([C@H]2C(=O)N[C@@H]3Cc4ccc(c(Cl)c4)Oc4cc5cc(c4O)Oc4ccc(cc4Cl)[C@@H](O[C@@H]4O[C@H](CO)[C@@H](O)[C@H](O)[C@H]4NC(C)=O)[C@H]4NC(=O)[C@H](NC(O)[C@@H]5NC(=O)[C@@H](NC3=O)c3cc(O)cc(c3)Oc3cc2ccc3O)c2ccc(O)c(c2)-c2c(O)cc(O)cc2[C@H](C(=O)O)NC4=O)C1=O (stereo not given in full) | > 100 | > 100 | ≤ 4 | > 100000 |  | > 100 |  | ≤ 1.1 | > 100 | > 100 | > 100 | > 100 |  |  |
| CC(=O)N[C@H]1[C@H](O[C@@H]2c3ccc(c(Cl)c3)Oc3cc4cc(c3O)Oc3ccc(cc3Cl)C[C@H]3NC(=O)C(n5cc(COCCOCCOCCOCCN6C(=O)C(SCCOCCOCCOCCO)=C(SCCOCCOCCOCCO)C6=O)nn5)c5ccc(O)c(c5)Oc5cc(O)cc(c5)[C@H](NC3=O)C(=O)N[C@H]4C(O)N[C@H]3C(=O)N[C@H]2C(=O)N[C@@H](C(=O)O)c2cc(O)cc(O)c2-c2cc3ccc2O)O[C@H](CO)[C@@H](O)[C@@H]1O (stereo not given in full) | > 100 | > 100 | > 100 | > 100000 |  | > 100 |  | ≥ 32 | > 100 | 23 | 42 | > 100 |  |  |
| NC(=O)c1ncn([C@@H]2O[C@H](CO)[C@@H](O)[C@H]2O)n1 [RIBAVIRIN] |  |  | > 100 |  |  |  |  |  | 13 | 5.9 |  |  | 8.4 | 9.1 |
